Measurements from different studies.
Each line is one published result; the experiments were not run side by side.
Target: Homeodomain-interacting protein kinase 1 (HIPK1, Homo sapiens, UniProt Q86Z02)

COc1cccc(CCNc2nc3cc(C(=O)O)ccc3c3cncnc23)c1
remaining activity (enzyme activity, inhibitor, radiometric; 1 µM): 36%

CN1CC(Oc2cnc(C#N)cc2-c2ccn3nc(NC(=O)C4CC4)cc3c2)C1
inhibition (enzyme activity, inhibitor; 1 µM): -3%

O=C(O)c1ccc2c(c1)nc(Nc1ccc(F)c(Cl)c1)c1ccncc12
remaining activity (enzyme activity, inhibitor, radiometric; 1 µM): 8%

COc1cc2nccc(Oc3ccc(NC(=O)c4c5n(n(-c6ccc(F)cc6)c4=O)CCCC5)cc3)c2cc1OC
inhibition (enzyme activity, inhibitor; 0.1 µM): 12%

CCN(CC)CCNC(=O)c1c(C)[nH]c(/C=C2\C(=O)Nc3ccc(F)cc32)c1C
inhibition (enzyme activity, inhibitor; 10 µM): 59%

COc1cc(Nc2cnc(C#N)c(O[C@H](C)CN(C)C)n2)ncc1-c1cnn(C)c1
remaining activity (enzyme activity, inhibitor, radiometric; 1 µM): 95%

FC(F)(F)Oc1cccc(-c2cnc3ccc(-c4ccncc4)nn23)c1
activity vs control (enzyme activity, inhibitor, radiometric; 1 µM): 29%

CC(=O)c1c(NS(C)(=O)=O)c2cc(-c3ccc(Cl)cc3)c(-c3ccc(Cl)cc3Cl)nc2n(C)c1=O
remaining binding (cell-free assay, competition with immobilised ligand; 1 µM): 96%

O=C(O)c1ccc2c(c1)nc(Nc1ccccc1)c1ncncc12
remaining activity (enzyme activity, inhibitor, radiometric; 1 µM): 11%

O=C1Nc2ccc(Cl)cc2C1=Cc1cc(Cl)c(O)c(Cl)c1
remaining signal (cell-free assay; 0.5 µM): 102%

O=C(O)c1ccc2c(c1)nc(NCCc1cccc(F)c1)c1ccncc12
remaining activity (enzyme activity, inhibitor, radiometric; 1 µM): 13%

N#CCCc1ccc2c(c1)-c1[nH]c3ccc([N+](=O)[O-])cc3c1CC(=O)N2
remaining signal (cell-free assay; 0.5 µM): 97.9%

CNC(=O)Nc1ccc2c(c1)CC[C@@]21OC(=O)N(CC(=O)N(Cc2ccc(F)cc2)[C@@H](C)C(F)(F)F)C1=O
remaining binding (cell-free assay, competition with immobilised ligand; 1 µM): 85%

O=C(O)c1ccc2c(c1)nc(NCCc1cccc(Cl)c1)c1ncncc12
remaining activity (enzyme activity, inhibitor, radiometric; 1 µM): 35%

O=C1NC(=O)c2cc(Nc3ccc(F)cc3)c(Nc3ccc(F)cc3)cc21
remaining signal (cell-free assay; 0.5 µM): 102%

Cc1nccc(COC(=O)N2C[C@@H]3[C@@H](CNC(=O)c4ccc5[nH]nnc5c4)[C@@H]3C2)n1
remaining binding (cell-free assay, competition with immobilised ligand; 1 µM): 82%

O=C(O)c1ccc2c(c1)nc(Nc1cccc(F)c1)c1ncncc12
remaining activity (enzyme activity, inhibitor, radiometric; 1 µM): 3%

C[C@H](c1ccc(F)cc1)N(Cc1cccc(C(=O)O)c1)C(=O)c1cnc2ccccc2c1
remaining binding (cell-free assay, competition with immobilised ligand; 1 µM): 100%

Cc1ccc(Nc2nccc(N(C)c3ccc4c(C)n(C)nc4c3)n2)cc1S(N)(=O)=O
inhibition (enzyme activity, inhibitor; 0.3 µM): 11%

N#Cc1cccc(Nc2nc3cc(C(=O)O)ccc3c3cncnc23)c1
remaining activity (enzyme activity, inhibitor, radiometric; 1 µM): 17%

FC(F)c1nc2ccccc2n1-c1nc(N2CCOCC2)nc(N2CCOCC2)n1
remaining activity (enzyme activity, inhibitor; 10 µM): 100%

CN([C@@H]1CCc2c(CC(=O)O)c3cc(S(C)(=O)=O)ccc3n2C1)S(=O)(=O)c1ccc(F)cc1
remaining binding (cell-free assay, competition with immobilised ligand; 1 µM): 77%

COc1cc2ncnc(Nc3ccc(Oc4ccccc4)c(C)c3C)c2cc1OC
inhibition (enzyme activity, inhibitor; 1 µM): 3%

CS(=O)(=O)c1cc(C2(NC(=O)c3cncc4c3cnn4-c3ccc(F)cc3)CC2)ccn1
remaining binding (cell-free assay, competition with immobilised ligand; 1 µM): 92%

O=C(O)c1ccc2c(c1)nc(NCCc1cccc(Cl)c1)c1ccncc12
remaining activity (enzyme activity, inhibitor, radiometric; 1 µM): 20%

Cc1c[nH]c2nccc(Oc3c(F)cc(Nc4cc(Cl)nc(N)n4)cc3F)c12
remaining binding (cell-free assay, competition with immobilised ligand; 0.1 µM): 100%

Cc1ccc(NC(=O)c2ccc(C)c(C(F)(F)F)c2)cc1C#Cc1nn(C2CCC(O)CC2)c2ncnc(N)c12 (centres unmarked)
remaining signal (cell-free assay; 10 µM): 107%

Cn1nc(C(F)(F)F)cc1-c1cnc(N2CCc3cc(S(=O)(=O)Nc4c(F)cc(Cl)cc4F)cc(N4CCCC4=O)c32)nc1
remaining binding (cell-free assay, competition with immobilised ligand; 1 µM): 87%

CNC(=O)c1cc(Oc2ccc(NC(=O)Nc3ccc(Cl)c(C(F)(F)F)c3)cc2)ccn1
inhibition (enzyme activity, inhibitor; 10 µM): 61%
